ChEMBL document CHEMBL4808227, “Induction of apoptosis, cytotoxicity and radiosensitization by novel 3,4-dihydroquinazolinone derivatives” (Bioorg Med Chem Lett, 2021)
Blank lines part the entries; values can stand above or below the molecule they belong to. Activity calls are given as the source filed them. No cut-off for these calls is given here.

Tests used:
HepG2 [1] = experiment: Cytotoxicity against human HepG2 cells measured after 24 hrs by MTT assay; assay type: functional, cell-based; details: HepG2, 24 h
How it was run: (§1)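 MTT viability assay on HepG-2 and MCF-7 cells with serial dilutions of compound for 24 hr. Viability is expressed as percent of untreated cells (taken as 100%). IC50 is the concentration inhibiting growth by 50%, mean ± SD of three independent experiments.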

MCF7 [2] = experiment: Cytotoxicity against human MCF7 cells measured after 24 hrs by MTT assay; assay type: functional, cell-based; details: MCF7, 24 h; how it was run: as §1
[3] = target: Epidermal growth factor receptor (Homo sapiens, UniProt P00533); experiment: Inhibition of EGFR (unknown origin)
HepG2 [4] = experiment: Radiosensitizing activity against human HepG2 cells assessed as downregulation of XIAP mRNA expression pretreated with compound followed by exposure to 8 Gy gamma irradiation by real time RT-PCR analysis; assay type: functional, cell-based
HepG2 [5] = experiment: Induction of apoptosis in human HepG2 cells assessed as increase in caspase-3 level by ELISA relative to control; assay type: functional
How it was run: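 HepG-2 cells were treated with compound, with DMSO-treated cells as control. Caspase-3 secreted into the culture medium was measured by ELISA, given as mean ± SD, n = 3.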

HepG2 [6] = experiment: Radiosensitizing activity against human HepG2 cells assessed as downregulation of Survivin mRNA expression pretreated with compound followed by exposure to 8 Gy gamma irradiation by real time RT-PCR analysis; assay type: functional, cell-based
HepG2 [7] = experiment: Cell cycle arrest in human HepG2 cells assessed as accumulation of cells at G2/M phase measured by flow cytometry ( Rvb = 21.7%); assay type: functional
HepG2 [8] = experiment: Induction of apoptosis in human HepG2 cells assessed as early apoptotic cells by Annexin V-FITC/propidium iodide staining based flow cytometric analysis (reference value: 5.06 %); assay type: functional
[9] = Upregulation of p21 mRNA expression in human HepG2 cells by real time RT-PCR analysis relative to control; assay type: functional
How it was run: (§2)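 HepG-2 cells were treated with compound. Survivin, XIAP and p21 mRNA were quantified by real-time RT-PCR, with each triplicate's Ct normalized to GAPDH. Expression is relative to control.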

[10] = Downregulation of Survivin mRNA expression in human HepG2 cells by real time RT-PCR analysis relative to control; assay type: functional; how it was run: as §2
HepG2 [11] = experiment: Cell cycle arrest in human HepG2 cells assessed as accumulation of cells at G0/G1 phase measured by flow cytometry (reference value: 71.6%); assay type: functional
HepG2 [12] = experiment: Induction of apoptosis in human HepG2 cells assessed as necrotic cells by Annexin V-FITC/propidium iodide staining based flow cytometric analysis (reference value: 0.007 %); assay type: functional
MCF7 [13] = experiment: Radiosensitizing activity against human MCF7 cells assessed as reduction in cell viability pretreated with compound followed by exposure to 8 Gy gamma irradiation and measured by MTT assay; assay type: functional, cell-based; details: MCF7, light or radiation study
How it was run: (§3)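 HepG-2 and MCF-7 cells containing compound received a single dose of 8 Gy gamma radiation. Cytotoxicity was then measured, with IC50 as the mean ± SD of three independent experiments.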

HepG2 [14] = experiment: Induction of apoptosis in human HepG2 cells assessed as late apoptotic cells by Annexin V-FITC/propidium iodide staining based flow cytometric analysis (reference value: 0.507 %); assay type: functional
HepG2 [15] = experiment: Radiosensitizing activity against human HepG2 cells assessed as reduction in cell viability pretreated with compound followed by exposure to 8 Gy gamma irradiation and measured by MTT assay; assay type: functional, cell-based; details: HepG2, light or radiation study; how it was run: as §3
[16] = Downregulation of XIAP mRNA expression in human HepG2 cells by real time RT-PCR analysis relative to control; assay type: functional; how it was run: as §2
HepG2 [17] = experiment: Induction of apoptosis in human HepG2 cells assessed as viable cells by Annexin V-FITC/propidium iodide staining based flow cytometric analysis (reference value: 94.4 %); assay type: functional
HepG2 [18] = experiment: Cell cycle arrest in human HepG2 cells assessed as accumulation of cells at S phase measured by flow cytometry (reference value: 6.08%); assay type: functional

Chain of Epidermal growth factor receptor (P00533 whole entry): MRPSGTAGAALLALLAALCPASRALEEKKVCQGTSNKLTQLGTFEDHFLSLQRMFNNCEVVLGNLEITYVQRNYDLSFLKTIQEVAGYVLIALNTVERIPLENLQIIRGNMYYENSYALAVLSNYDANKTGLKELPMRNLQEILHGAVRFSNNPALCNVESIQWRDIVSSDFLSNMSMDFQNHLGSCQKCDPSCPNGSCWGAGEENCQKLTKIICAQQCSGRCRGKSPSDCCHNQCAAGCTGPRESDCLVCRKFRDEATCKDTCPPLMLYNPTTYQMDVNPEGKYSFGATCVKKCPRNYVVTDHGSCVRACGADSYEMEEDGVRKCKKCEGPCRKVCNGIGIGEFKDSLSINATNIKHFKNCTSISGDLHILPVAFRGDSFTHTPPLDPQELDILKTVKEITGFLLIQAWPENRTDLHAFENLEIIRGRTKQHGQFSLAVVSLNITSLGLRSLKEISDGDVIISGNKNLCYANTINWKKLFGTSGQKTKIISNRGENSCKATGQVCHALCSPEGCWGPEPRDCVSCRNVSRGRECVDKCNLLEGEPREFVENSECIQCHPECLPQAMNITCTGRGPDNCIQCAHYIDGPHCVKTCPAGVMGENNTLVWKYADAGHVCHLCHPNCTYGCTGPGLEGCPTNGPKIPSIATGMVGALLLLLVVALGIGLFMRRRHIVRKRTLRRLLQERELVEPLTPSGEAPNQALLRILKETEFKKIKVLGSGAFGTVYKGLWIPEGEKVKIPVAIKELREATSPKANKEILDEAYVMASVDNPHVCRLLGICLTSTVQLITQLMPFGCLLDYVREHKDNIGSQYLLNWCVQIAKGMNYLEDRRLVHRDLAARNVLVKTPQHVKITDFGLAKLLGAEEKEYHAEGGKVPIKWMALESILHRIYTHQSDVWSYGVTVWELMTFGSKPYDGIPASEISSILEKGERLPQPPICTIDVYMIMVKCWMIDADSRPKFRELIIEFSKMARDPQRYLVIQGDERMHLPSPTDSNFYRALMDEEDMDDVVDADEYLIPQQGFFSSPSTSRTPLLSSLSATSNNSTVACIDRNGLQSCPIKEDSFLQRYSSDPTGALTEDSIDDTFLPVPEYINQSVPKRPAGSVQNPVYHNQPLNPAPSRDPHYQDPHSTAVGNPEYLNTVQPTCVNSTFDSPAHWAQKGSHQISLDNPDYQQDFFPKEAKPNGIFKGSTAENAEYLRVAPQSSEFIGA

Structure (SMILES): O=C(CSc1nc2ccccc2c(=O)n1Cc1ccc2c(c1)OCO2)Nc1ccc(F)cc1
- IC50 (HepG2 [1]): 7.18 µM
- IC50 (MCF7 [2]): 14.5 µM

Structure (SMILES): O=C(CSc1nc2ccccc2c(=O)n1Cc1ccc2c(c1)OCO2)NNC(=S)Nc1ccc(S(=O)(=O)Nc2ccccn2)cc1
- IC50 (HepG2 [1]): 36.9 µM
- IC50 (MCF7 [2]): 3.87 µM

- IC50 [3]: 0.147 µM
Structure (SMILES): CCS(=O)(=O)NNC(=O)CSc1nc2ccccc2c(=O)n1Cc1ccc2c(c1)OCO2
- Activity (HepG2 [4]): Active
- Activity (HepG2 [5]): 50%
- IC50 (HepG2 [1]): 8.76 µM
- Activity (HepG2 [6]): Active
- Activity (HepG2 [7]): 94.2%
- Activity (HepG2 [8]): 13.5%
- Activity [9]: 500%
- inhibition (INH) [10]: 50%
- Activity (HepG2 [11]): 0.039%
- Activity (HepG2 [12]): 0.012%
- IC50 (MCF7 [13]): 5.93 µM
- Activity (HepG2 [14]): 0.4%
- IC50 (HepG2 [15]): 2.25 µM
- inhibition (INH) [16]: 50%
- IC50 (MCF7 [2]): 15.3 µM
- Activity (HepG2 [17]): 86.1%
- Activity (HepG2 [18]): 2.45%

Structure (SMILES): COc1cccc2c1C(=O)c1c(O)c3c(c(O)c1C2=O)C[C@@](O)(C(=O)CO)C[C@@H]3O[C@H]1C[C@H](N)[C@H](O)[C@H](C)O1 [DOXORUBICIN]
- IC50 (HepG2 [1]): 8.9 µM

Structure (SMILES): O=C(CSc1nc2ccccc2c(=O)n1Cc1ccc2c(c1)OCO2)Nc1ccccc1Cl
- IC50 (HepG2 [1]): 17.9 µM
- IC50 (MCF7 [2]): 10.3 µM

- IC50 [3]: 0.207 µM
Structure (SMILES): O=C(CSc1nc2ccccc2c(=O)n1Cc1ccc2c(c1)OCO2)Nc1ccccc1F
- Activity (HepG2 [4]): Active
- Activity (HepG2 [5]): 100%
- IC50 (HepG2 [1]): 2.46 µM
- Activity (HepG2 [6]): Active
- Activity (HepG2 [7]): 92.9%
- Activity (HepG2 [8]): 12.6%
- Activity [9]: 400%
- inhibition (INH) [10]: 50%
- Activity (HepG2 [11]): 0%
- Activity (HepG2 [12]): 0.02%
- IC50 (MCF7 [13]): 3.06 µM
- Activity (HepG2 [14]): 0.762%
- IC50 (HepG2 [15]): 1.56 µM
- inhibition (INH) [16]: 50%
- IC50 (MCF7 [2]): 5.86 µM
- Activity (HepG2 [17]): 84.5%
- Activity (HepG2 [18]): 0.071%

Structure (SMILES): O=C(CSc1nc2ccccc2c(=O)n1Cc1ccc2c(c1)OCO2)NNS(=O)(=O)c1ccccc1
- IC50 (HepG2 [1]): 22.2 µM
- IC50 (MCF7 [2]): 88.9 µM

Structure (SMILES): CC(=O)Nc1ccc(S(=O)(=O)NNC(=O)CSc2nc3ccccc3c(=O)n2Cc2ccc3c(c2)OCO3)cc1
- IC50 (HepG2 [1]): 33.9 µM
- IC50 (MCF7 [2]): 11.4 µM

- IC50 [3]: 1.03 µM
Structure (SMILES): O=C(CSc1nc2ccccc2c(=O)n1Cc1ccc2c(c1)OCO2)Nc1ccc(Br)cc1Br
- Activity (HepG2 [4]): Active
- Activity (HepG2 [5]): 50%
- IC50 (HepG2 [1]): 4.01 µM
- Activity (HepG2 [6]): Active
- Activity (HepG2 [7]): 85.8%
- Activity (HepG2 [8]): 15.4%
- Activity [9]: 400%
- inhibition (INH) [10]: 50%
- Activity (HepG2 [11]): 0.06%
- Activity (HepG2 [12]): 0.02%
- IC50 (MCF7 [13]): 4.91 µM
- Activity (HepG2 [14]): 0.16%
- IC50 (HepG2 [15]): 1.76 µM
- inhibition (INH) [16]: 50%
- IC50 (MCF7 [2]): 14.9 µM
- Activity (HepG2 [17]): 86.6%
- Activity (HepG2 [18]): 2.32%

- IC50 [3]: 0.754 µM
Structure (SMILES): O=C(CSc1nc2ccccc2c(=O)n1Cc1ccc2c(c1)OCO2)Nc1ccc(I)cc1
- Activity (HepG2 [4]): Active
- Activity (HepG2 [5]): 50%
- IC50 (HepG2 [1]): 13.2 µM
- Activity (HepG2 [6]): Active
- Activity (HepG2 [7]): 87.8%
- Activity (HepG2 [8]): 7.12%
- Activity [9]: 200%
- inhibition (INH) [10]: 50%
- Activity (HepG2 [11]): 0.042%
- Activity (HepG2 [12]): 0.024%
- IC50 (MCF7 [13]): 4.69 µM
- Activity (HepG2 [14]): 0.308%
- IC50 (HepG2 [15]): 4.32 µM
- inhibition (INH) [16]: 50%
- IC50 (MCF7 [2]): 6.84 µM
- Activity (HepG2 [17]): 92.5%
- Activity (HepG2 [18]): 2.73%

Structure (SMILES): O=C(CSc1nc2ccccc2c(=O)n1Cc1ccc2c(c1)OCO2)Nc1ccc(Br)cc1
- IC50 (HepG2 [1]): 11.1 µM
- IC50 (MCF7 [2]): 20.4 µM

Structure (SMILES): C#Cc1cccc(Nc2ncnc3cc(OCCOC)c(OCCOC)cc23)c1 [ERLOTINIB]
- IC50 (MCF7 [2]): 12.4 µM

Structure (SMILES): NNC(=O)CSc1nc2ccccc2c(=O)n1Cc1ccc2c(c1)OCO2
- IC50 (HepG2 [1]): 8.15 µM
- IC50 (MCF7 [2]): 20.7 µM

Structure (SMILES): O=C(CSc1nc2ccccc2c(=O)n1Cc1ccc2c(c1)OCO2)NNC(=S)Nc1ccc(S(=O)(=O)Nc2ccc(Cl)nn2)cc1
- IC50 (HepG2 [1]): 9.34 µM
- IC50 (MCF7 [2]): 46 µM

Structure (SMILES): O=C(CSc1nc2ccccc2c(=O)n1Cc1ccc2c(c1)OCO2)Nc1cccc(F)c1
- IC50 (HepG2 [1]): 8.51 µM
- IC50 (MCF7 [2]): 7.6 µM

Structure (SMILES): CCS(=O)(=O)Nc1ccc(/C(C)=N/NC(=O)CSc2nc3ccccc3c(=O)n2Cc2ccc3c(c2)OCO3)cc1
- IC50 (HepG2 [1]): 9.08 µM
- IC50 (MCF7 [2]): 13.9 µM

Structure (SMILES): O=C(CSc1nc2ccccc2c(=O)n1Cc1ccc2c(c1)OCO2)Nc1cc(Cl)c(Cl)cc1Cl
- IC50 (HepG2 [1]): 12.1 µM
- IC50 (MCF7 [2]): 26.1 µM

Structure (SMILES): CCC(=O)Nc1ccc(S(=O)(=O)Nc2ccc(/C(C)=N/NC(=O)CSc3nc4ccccc4c(=O)n3Cc3ccc4c(c3)OCO4)cc2)cc1
- IC50 (HepG2 [1]): 4.21 µM
- IC50 (MCF7 [2]): 15.1 µM

Structure (SMILES): O=c1c2ccccc2[nH]c(=S)n1Cc1ccc2c(c1)OCO2
- IC50 (HepG2 [1]): 27.3 µM
- IC50 (MCF7 [2]): 26.6 µM

Structure (SMILES): Cc1ccc(S(=O)(=O)NNC(=O)CSc2nc3ccccc3c(=O)n2Cc2ccc3c(c2)OCO3)cc1
- IC50 (HepG2 [1]): 28.2 µM
- IC50 (MCF7 [2]): 49.8 µM
